Data on two compounds can be found in ChEMBL document CHEMBL1136510, “Nociceptin/Orphanin FQ(1-13)NH2 analogues modified in the Phe1-Gly2 peptide bond” (Bioorg Med Chem Lett, 2003).

pEC50: −log10 of the molar value. Active and inactive are the calls of the source. The calls are words filed in the database; no cut-off is given here.

Assay [1] is filed under the species Mus musculus. In words: (§1) Agonistic activity determined by its ability to inhibit the electrically evoked contraction of the mouse vas deferens (mVD). Format: functional. In outline: (§2)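 Isolated mouse vas deferens, electrically stimulated; inhibition of evoked twitch contraction. Cumulative concentration-response curves up to 10 µM (highest concentration tested); potency expressed as pEC50.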

For assay [2], the species on record is Mus musculus. The assay is described as §1. Type of assay: functional, organism-based. In outline: as §2
The species named for assay [3] is Mus musculus. In words: Agonistic activity determined by its ability to inhibit the electrically evoked contraction of the mouse vas deferens (mVD); Inactive up to 10 uM. Type of assay: functional. In outline:
as §2

In general, Emax refers to the size of the effect at its maximum, as opposed to the concentration needed. As a reminder, the pEC50 is −log10 of the EC50, conventionally taken in molar units. As for `C[C@H](NC(=O)CNC(=O)[C@@H](NC(=O)[C@H](Cc1ccccc1)NC(=O)CNC(=O)CNC(=O)[C@@H](N)Cc1ccccc1)[C@@H](C)O)C(=O)N[C@@H](CCCNC(=N)N)C(=O)N[C@@H](CCCCN)C(=O)N[C@@H](CO)C(=O)N[C@@H](C)C(=O)N[C@@H](CCCNC(=N)N)C(=O)N[C@@H](CCCCN)C(N)=O`, the Emax in the assay filed under Mus musculus [1] came to 90%. Further, in the assay filed under Mus musculus [2], the negative-log EC50 (pEC50) was 7.85.

`C[C@H](NC(=O)CNC(=O)[C@@H](NC(=O)[C@H](Cc1ccccc1)NC(=O)CNC(=O)CNC[C@@H](N)Cc1ccccc1)[C@H](C)O)C(=O)N[C@@H](CCCN=C(N)N)C(=O)N[C@@H](CCCCN)C(=O)N[C@@H](CO)C(=O)N[C@@H](C)C(=O)N[C@@H](CCCN=C(N)N)C(=O)N[C@@H](CCCCN)C(N)=O`: the “Log EC50” value in the assay filed under Mus musculus [3] is “inactive”.
